Data reported in ChEMBL document CHEMBL1146768, “Orally active factor Xa inhibitors: 4,5,6,7-tetrahydrothiazolo[5,4-c]pyridine derivatives” (Bioorg Med Chem Lett, 2004).

What was measured:
Prothrombin = Prothrombin (Homo sapiens, UniProt P00734); assay: In vitro inhibitory activity against human thrombin
Coagulation factor X = Coagulation factor X (Homo sapiens, UniProt P00742); assay: In vitro inhibitory activity against human Coagulation factor X
Homo sapiens = species: Homo sapiens; assay: Anti-coagulant activity in human plasma were evaluated with the plasma clotting time doubling concentration; format: functional, cell-free
Rattus norvegicus [1] = assay: Ex vivo anti-coagulant activity at 6 hr after oral administration of 30 mg/kg to rats perorally; format: functional
Rattus norvegicus [2] = assay: Ex vivo anti-fXa activity at 1 hr after oral administration of 30 mg/kg to rats perorally; format: functional
Summary of the method: (§1)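 Male Wistar rats, fasted overnight, dosed by stomach tube with compound in 0.5% (w/v) methylcellulose; controls got vehicle alone. Blood drawn into trisodium citrate under halothane anaesthesia at set times, and platelet-poor plasma prepared.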

Rattus norvegicus [3] = assay: Ex vivo anti-coagulant activity at 1 hr after oral administration of 30 mg/kg to rats perorally; format: functional
Rattus norvegicus [4] = assay: Ex vivo anti-coagulant activity at 3 hr after oral administration of 30 mg/kg to rats perorally; format: functional
Rattus norvegicus [5] = assay: Ex vivo anti-fXa activity at 6 hr after oral administration of 30 mg/kg to rats perorally; format: functional; summary of the method: as §1
Rattus norvegicus [6] = assay: Ex vivo anti-fXa activity at 3 hr after oral administration of 30 mg/kg to rats perorally; format: functional; summary of the method: as §1

Sequence of Coagulation factor X (P00742 41-179 limits assumed): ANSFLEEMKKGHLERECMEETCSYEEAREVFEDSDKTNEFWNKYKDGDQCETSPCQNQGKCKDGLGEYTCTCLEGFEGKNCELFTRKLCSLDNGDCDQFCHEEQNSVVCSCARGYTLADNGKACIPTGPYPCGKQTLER
Sequence of Coagulation factor X (P00742 235-488 limits assumed): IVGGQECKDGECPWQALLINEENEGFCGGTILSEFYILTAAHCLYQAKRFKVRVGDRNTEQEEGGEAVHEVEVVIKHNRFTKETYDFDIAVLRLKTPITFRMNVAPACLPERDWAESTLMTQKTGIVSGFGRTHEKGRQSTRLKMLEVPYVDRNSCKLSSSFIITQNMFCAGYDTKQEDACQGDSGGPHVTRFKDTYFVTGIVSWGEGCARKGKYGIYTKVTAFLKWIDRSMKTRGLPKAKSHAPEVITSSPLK

SMILES | IC50 (Prothrombin) | IC50 (Coagulation factor X) | Concentration (Homo sapiens) | Prolongation effect (Rattus norvegicus [1]) | Anti-fXa activity (Rattus norvegicus [2]) | Prolongation effect (Rattus norvegicus [3]) | Prolongation effect (Rattus norvegicus [4]) | Anti-fXa activity (Rattus norvegicus [5]) | Anti-fXa activity (Rattus norvegicus [6])
CN1CCc2nc(C(=O)N3CCN(S(=O)(=O)c4ccc5cc(Cl)ccc5c4)CC3C(=O)NCc3ccccc3)sc2C1 (stereo not given) | 1300 nM | 640 nM | – | – | – | – | – | – | –
CN1CCc2nc(C(=O)N3CCN(S(=O)(=O)c4ccc5cc(Cl)ccc5c4)CC3C(=O)NCC(=O)N3CCOCC3)sc2C1 (stereo not given) | 1000 nM | 25 nM | 2.1 µM | – | – | – | – | – | –
CN1CCc2nc(C(=O)N3CCN(S(=O)(=O)c4ccc5cc(Cl)ccc5c4)CC3)sc2C1 | 560 nM | 22 nM | 6 µM | – | – | – | – | – | –
C[N+]1(C)CCc2nc(C(=O)N3CCN(S(=O)(=O)c4ccc5cc(Cl)ccc5c4)CC3)sc2C1 | 3200 nM | 7.8 nM | 0.8 µM | – | – | – | – | – | –
O=C(c1nc2c(s1)CNCC2)N1CCN(S(=O)(=O)c2ccc3cc(Cl)ccc3c2)CC1 | 2900 nM | 60 nM | 11.2 µM | – | – | – | – | – | –

Further lines, with some results ahead:

IC50 (Prothrombin) | IC50 (Coagulation factor X) | SMILES | Concentration (Homo sapiens) | Prolongation effect (Rattus norvegicus [1]) | Anti-fXa activity (Rattus norvegicus [2]) | Prolongation effect (Rattus norvegicus [3]) | Prolongation effect (Rattus norvegicus [4]) | Anti-fXa activity (Rattus norvegicus [5]) | Anti-fXa activity (Rattus norvegicus [6])
820 nM | 45 nM | CC(C)NC(=O)C1CN(S(=O)(=O)c2ccc3cc(Cl)ccc3c2)CCN1C(=O)c1nc2c(s1)CN(C)CC2 (stereo not given) | 8.8 µM | – | – | – | – | – | –
880 nM | 23 nM | CN1CCc2nc(C(=O)N3CCN(S(=O)(=O)c4ccc5cc(Cl)ccc5c4)CC3C(=O)NCC(N)=O)sc2C1 (stereo not given) | 3.8 µM | – | – | – | – | – | –
1000 nM | – | CN1CCc2nc(C(=O)N3CCN(S(=O)(=O)c4ccc5cc(Cl)ccc5c4)CC3C(N)=O)sc2C1 (stereo not given) | 4.4 µM | 1.05 | 67.4% | 1.13 | 1.09 | 24.7% | 55.8%
1350 nM | 27 nM | CNC(=O)C1CN(S(=O)(=O)c2ccc3cc(Cl)ccc3c2)CCN1C(=O)c1nc2c(s1)CN(C)CC2 (stereo not given) | 3 µM | 1.04 | 89.5% | 1.35 | 1.14 | 23.5% | 73.7%
6000 nM | 130 nM | CN1CCc2nc(C(=O)N3CCN(S(=O)(=O)c4ccc5cc(Cl)ccc5c4)CC3C(=O)N(C)C)sc2C1 (stereo not given) | 7 µM | – | – | – | – | – | –
